Eight molecules from ChEMBL document CHEMBL4219108, “Synthesis, photophysical properties, and photodynamic activity of positional isomers of TFPP-glucose conjugates” (Bioorg Med Chem, 2018) can be followed below.

Calls of active or inactive are those of the source. The calls are words filed in the database; no cut-off is given here.

The nature of data set [1]: Lipophilicity, log P of the compound. As to conditions: octanol/water. Type of data set: physicochemical. Summed up:
(§1)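 Log P (n-octanol/water partition) determined by reverse-phase thin-layer chromatography.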

The nature of data set [2]: n-Octanol/water partition co-efficient, log P of the compound by RP-TLC method. The class given is physicochemical. Summed up: as §1
The next data set deals with U-251. Description: Phototoxicity against human U251 cells assessed as reduction in cell survival at 0.2 to 1 uM pretreated for 24 hrs followed by 16 J/cm2 irradiation with halogen lamp measured after 24 hrs by CCK8 assay. Type of data set: functional, cell-based. Summed up: (§2)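 HeLa, U251 (DMEM, 10% FCS) or RGK cells plated 5×10^3/well and grown 24 h. Conjugate added at 0.1–1 µM (final 1% DMSO) for 24 h. Cells PBS-washed twice, given fresh medium and irradiated with a 100 W halogen lamp (water jacket, λ >500 nm) to 16 J cm⁻². WST-8 absorbance read at 450 nm 24 h later; survival normalized to untreated wells. EC50 for 50% cell death. Mean ± SD of six replicates.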

For another data set, the species on record is Rattus norvegicus. Kind of data set: Phototoxicity against rat RGK1 cells assessed as reduction in cell survival at 0.2 to 1 uM pretreated for 24 hrs followed by 16 J/cm2 irradiation with halogen lamp measured after 24 hrs by CCK8 assay. The class given is functional, cell-based. The procedure, abridged:
as §2
(Formazan colour is commonly taken as a measure of viable cells.)

Data set [3] is described as follows: Drug uptake in rat RGK1 cells at 2.5 uM measured after 8 to 24 hrs by fluorescence assay. Type of data set: ADME, cell-based. Summed up: (§3)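 RGK cells (MNNG-induced mutant of rat RGM gastric mucosal line; DMEM/F12 1:1, 10% FCS, antibiotic-antimycotic) plated 2.5×10^6/well for 24 h. Pre-incubated 2 h with or without cytochalasin B (50 µM final), then given 2.5 µM compound in medium with 1% DMSO for 8 or 24 h. PBS-washed twice, lysed in DMSO. Fluorescence read at ex 430/em 650 nm and quantified against per-compound DMSO calibration. Mean ± SD of three replicates.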

A further data set relates to HeLa. Description: Phototoxicity against human HeLa cells assessed as reduction in cell survival up to 1 uM pretreated for 24 hrs followed by 16 J/cm2 irradiation with halogen lamp measured after 24 hrs by CCK8 assay. Type of data set: functional, cell-based. The procedure, abridged:
as §2

Data set [4] in a line: Dark toxicity in human HeLa cells assessed as reduction in cell survival at 1 uM measured after 24 hrs by CCK8 assay. Type of data set: cell-based. The procedure, abridged:
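HeLa cells seeded 5×10^3/well, grown 24 h (37°C, 5% CO2), then given conjugate at 1.0 μM (final 1% DMSO) for 24 h. Washed twice with PBS, fresh medium added, kept without light (0 J cm⁻²). WST-8 (CCK-8) read at 450 nm 24 h later. Survival normalized to untreated wells; mean ± SD of six replicates.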

Data set [5] in a line: Drug uptake in rat RGK1 cells at 2.5 uM measured after 8 to 24 hrs in presence of GLUT1 inhibitor cytochalasin B by fluorescence assay. Type of data set: ADME, cell-based. Summed up: as §3

As to `OCCOc1c(F)c(F)c(-c2c3nc(c(-c4c(F)c(F)c(OCCO)c(F)c4F)c4ccc([nH]4)c(-c4c(F)c(F)c(F)c(F)c4F)c4nc(c(-c5c(F)c(F)c(F)c(F)c5F)c5ccc2[nH]5)C=C4)C=C3)c(F)c1F`, the logP in data set [1] worked out at 6.5.
In turn, `OC[C@H]1OC(Sc2c(F)c(F)c(-c3c4nc(c(-c5c(F)c(F)c(F)c(F)c5F)c5ccc([nH]5)c(-c5c(F)c(F)c(F)c(F)c5F)c5nc(c(-c6c(F)c(F)c(F)c(F)c6F)c6ccc3[nH]6)C=C5)C=C4)c(F)c2F)[C@H](O)[C@@H](O)[C@@H]1O` (stereo partly specified) displayed a logP in data set [2] of 6.05. In addition, the result with U-251, in the data set filed under Rattus norvegicus and with HeLa was Active. Besides, the Drug uptake entry in data set [3] is recorded as “Active”. The Activity entry in data set [4] is “Non-Toxic”.
The molecule `OCCOc1c(F)c(F)c(-c2c3nc(c(-c4c(F)c(F)c(OCCO)c(F)c4F)c4ccc([nH]4)c(-c4c(F)c(F)c(OCCO)c(F)c4F)c4nc(c(-c5c(F)c(F)c(F)c(F)c5F)c5ccc2[nH]5)C=C4)C=C3)c(F)c1F` registered a logP in data set [1] of 5.4.
`OC[C@H]1OC(O)[C@H](Sc2c(F)c(F)c(-c3c4nc(c(-c5c(F)c(F)c(F)c(F)c5F)c5ccc([nH]5)c(-c5c(F)c(F)c(F)c(F)c5F)c5nc(c(-c6c(F)c(F)c(F)c(F)c6F)c6ccc3[nH]6)C=C5)C=C4)c(F)c2F)[C@@H](O)[C@@H]1O` (stereo partly specified) came in with a logP in data set [2] of 6.87. The result in the data set on U-251, in the data set filed under Rattus norvegicus and with HeLa was inactive. In addition, the Drug uptake entry in data set [3] is “Active”; in data set [5], “Not Active”. For the same molecule, in data set [4], the Activity entry is “Non-Toxic”.
On to `OC1O[C@H](CSc2c(F)c(F)c(-c3c4nc(c(-c5c(F)c(F)c(F)c(F)c5F)c5ccc([nH]5)c(-c5c(F)c(F)c(F)c(F)c5F)c5nc(c(-c6c(F)c(F)c(F)c(F)c6F)c6ccc3[nH]6)C=C5)C=C4)c(F)c2F)[C@@H](O)[C@H](O)[C@H]1O` (stereo partly specified), for which the logP in data set [2] came to 6.5. For the same molecule, the result in the data set with U-251, in the data set listed under Rattus norvegicus and with HeLa was Active. Also, in data set [3], the Drug uptake result is reported as “Active”. The Activity result in data set [4] is listed as “Non-Toxic”.
Regarding `OC[C@H]1OC(O)[C@H](O)[C@@H](O)[C@@H]1Sc1c(F)c(F)c(-c2c3nc(c(-c4c(F)c(F)c(F)c(F)c4F)c4ccc([nH]4)c(-c4c(F)c(F)c(F)c(F)c4F)c4nc(c(-c5c(F)c(F)c(F)c(F)c5F)c5ccc2[nH]5)C=C4)C=C3)c(F)c1F` (stereo partly specified), in data set [2], the logP was determined as 6.3. Further, the result with U-251, in the data set listed under Rattus norvegicus and in the data set with HeLa was Active. For the same molecule, the Drug uptake entry in data set [3] is reported as “Active”; in data set [5] it was “Not Active”. The Activity entry in data set [4] is listed as “Non-Toxic”.
For `OCCOc1c(F)c(F)c(-c2c3nc(c(-c4c(F)c(F)c(F)c(F)c4F)c4ccc([nH]4)c(-c4c(F)c(F)c(OCCO)c(F)c4F)c4nc(c(-c5c(F)c(F)c(F)c(F)c5F)c5ccc2[nH]5)C=C4)C=C3)c(F)c1F`, in data set [1], the lipophilicity (logP) is 6.5.
Molecule `OC[C@H]1OC(O)[C@H](O)[C@@H](Sc2c(F)c(F)c(-c3c4nc(c(-c5c(F)c(F)c(F)c(F)c5F)c5ccc([nH]5)c(-c5c(F)c(F)c(F)c(F)c5F)c5nc(c(-c6c(F)c(F)c(F)c(F)c6F)c6ccc3[nH]6)C=C5)C=C4)c(F)c2F)[C@@H]1O` (stereo partly specified) had a logP in data set [2] of 6.21. For the same molecule, the result in the data set on U-251, in the data set filed under Rattus norvegicus and in the data set on HeLa was Active. The Drug uptake result in data set [3] is on record as “Active”; in data set [5] it was “Not Active”. Also, in data set [4], the Activity result is listed as “Non-Toxic”.

As a reminder, the logP is a log measure of how a compound divides between an organic and an aqueous phase. Read a high logP as a more lipophilic compound.
